Sampled rows, rich in hits. Any-hit rate of the full collection: about 7.9%.
JNK3 inh: JNK3 (human) kinase inhibition; AID 746; inhibition, % at 8 µM; purified JNK3 kinase activity, HTS; P53779; actives 0.61% (n = 60,000); in the data active = inhibition above about 17%;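 also: 0% = DMSO and 100% = reference inhibitor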
Target sequence (P53779 whole entry, looked up): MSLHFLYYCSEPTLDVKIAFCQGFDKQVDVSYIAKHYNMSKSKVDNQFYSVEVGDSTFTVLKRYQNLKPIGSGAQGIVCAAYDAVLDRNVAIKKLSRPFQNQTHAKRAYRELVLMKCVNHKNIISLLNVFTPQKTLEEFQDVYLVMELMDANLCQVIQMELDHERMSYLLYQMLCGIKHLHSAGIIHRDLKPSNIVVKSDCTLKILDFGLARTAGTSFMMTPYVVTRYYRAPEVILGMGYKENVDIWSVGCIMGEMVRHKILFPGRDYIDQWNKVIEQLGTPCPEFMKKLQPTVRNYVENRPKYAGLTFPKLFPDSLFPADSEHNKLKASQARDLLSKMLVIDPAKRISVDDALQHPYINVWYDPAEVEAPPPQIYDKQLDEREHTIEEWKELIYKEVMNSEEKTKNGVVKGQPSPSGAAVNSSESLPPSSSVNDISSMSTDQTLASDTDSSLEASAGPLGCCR
HEK293 NFkB inh: inhibitors of the PMA/ionomycin-induced NF-kB reporter in HEK293 cells | HEK-293 NF-kB luciferase reporter, luminescence | inhibition, % at 3 µM | actives 0.21% (n = 62,000) | AID 465;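 active = inhibition above the mean of all tested compounds plus 3 SD, cut at about 40% in these data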;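 also: 0% = stimulated DMSO wells and 100% = 10 µM reference inhibitor 5653914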
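System: NF-kB luciferase reporter HEK-293 cells | Replication: Single test | Control set: DMSO vs reference inhibitor | Evaluation: % inhibition | Schedule: 1 h pretreatment, 16 h stimulation, 37 °C | Probe or stimulus: PMA with ionomycin | Compound dosing: One dose, 3 µM | Detection: Luciferase luminescence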
SF1 activator: SF-1 (human) activation | Q13285 | CHO-K1 Gal4-SF-1 LBD luciferase reporter; % increase over DMSO SF-1-specific signal | activation, % at 10 µM | actives 1.9% (n = 65,000) | AID 522;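 active = activation above the mean activation of all tested compounds plus 3 SD, cut at about 50% in these data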
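System: CHO-K1 cells with Gal4–hSF-1 LBD chimera plus Gal4-driven luciferase; quantity: 4,000 CHO-K1 cells per well; compound: one dose, 10 µM compound, 1% DMSO; times: 20 h compound treatment, 37 °C; measured by: SteadyLite luciferase luminescence; read-out: percent activation versus DMSO; benchmarks: DMSO and mock-transfected background; replicates: one test per compound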
D1 mod: allosterically modulates the human D1 dopamine receptor. P21728. HEK293 D1, CRE-luciferase, dopamine EC30 potentiation; actives deviate in either direction. B-score at 10 µM. actives 5.9% (n = 58,000). AID 641;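 active = luminescence count or its row- and column-corrected plate score outside the 99.7% band of the plate's sample wells, on either side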
RORa activator: activates the human nuclear receptor RORA. activation, % at 10 µM. actives 1.5% (n = 65,000). CHO-K1 Gal4-RORA LBD luciferase reporter, luminescence; percent increase over mock-subtracted basal signal;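 active = activation above the mean of all tested compounds plus 3 SD, cut at about 49% in these data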;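 also: 0% = DMSO-treated RORA cells and 100% = added signal equal to DMSO minus mock-transfected cells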
D1 mod confirm: confirmation of human D1 dopamine receptor allosteric modulators | shares compounds with D1 mod | HEK293 D1 CRE-luciferase, dopamine EC30 potentiation; active compounds read high | luminescence at 10 µM | actives 88% (n = 2,200) | AID 642;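 active = luminescence in either of two replicates above the same-plate mean plus 3 SD of the low-dose dopamine control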
D1 no dopamine: D1 (human) signaling in absence of dopamine; shares compounds with D1 mod; HEK293 D1 CRE-luciferase, luminescence, no dopamine; active compounds read high; luminescence at 10 µM; actives 0.8% (n = 1,900); in the data active = luminescence above about 3900
Isoprot counter: counter-screen for D1 modulators: isoproterenol response in HEK293 cells; shares compounds with D1 mod; actives 63% (n = 2,200); HEK293 D1 CRE-luciferase, isoproterenol EC30 counter-screen; calls only at 10 µM;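 active = luminescence in either replicate above plate mean of wells with a partly effective reference agonist dose plus 3 SD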;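 also: isoproterenol raises cAMP through native beta-adrenoceptor Gs so signal bypasses D1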
* hit, by the source's call; i = inactive; x = not tested or not shown; + = active, no number.

SMILES	JNK3 inh	HEK293 NFkB inh	SF1 activator	D1 mod	RORa activator	D1 mod confirm	D1 no dopamine	Isoprot counter
C=CCn1c(=O)c2c(C)c(C)sc2n2c(Nc3ccc(OC)cc3)nnc12	-1	18	-5	3.3*	2	10192*	1584	i
COC(=O)C(C#N)c1nc2ccccc2nc1N1CCCC1 (stereo not given)	8	-3	-4	5.5*	-2	9832*	x	+
CC(=O)NCC(=O)OCN1C(=O)c2ccccc2C1=O	1	x	-7	x	-13	x	x	x
CCCn1c2ccccc2c2nc3ccccc3nc21	1	0	-6	5.7*	-2	12892*	1720	+
CCOC(=O)C1=C(C)NC(=O)NC1c1cn(-c2ccccc2)nc1-c1cccs1 (stereo not given)	6	14	-11	2.8*	-11	10976*	1540	+
COc1ccc(CCNC(=O)c2ccn[nH]2)cc1OC	-1	18	-15	1.5	-3	x	x	x
Cn1c(=O)cc(OCCCC(=O)NCc2ccccn2)c2ccccc21	4	9	10	-0.78	1	x	x	x
COc1cc(-c2nn3c(Cc4ccccc4)nnc3s2)cc(OC)c1OC	-2	9	7	4*	9	9884*	1660	+
COC(=O)CSc1nc(NCC(C)C)nc(N2CCOCC2)n1	-3	15	-3	0.44	2	x	x	x
COc1ccc(CN2C(=O)c3ccccc3C2C(=O)NCc2cccnc2)c(OC)c1 (stereo not given)	-3	0	5	-1.2	-1	x	x	x
Cc1ccc(NC(=O)COC(=O)c2ccc3c(c2)NC(=O)C2CCCN32)cc1C (stereo not given)	-6	9	-7	0.46	-12	x	x	x
CCOc1ccc(CC2CC(=O)NC2=O)cc1 (stereo not given)	4	x	2	x	-16	x	x	x
CCC(Sc1nc(=O)cc(N)n1CCc1ccccc1)C(=O)Nc1ccccc1C#N (stereo not given)	-2	2	9	5.2*	16	3424*	1792	i
CC(Oc1ccc(Cl)cc1Cl)C(=O)NCc1ccncc1 (stereo not given)	x	14	-4	6.7*	-14	14184*	1620	+
Cc1ccc(S(=O)(=O)NCCCNC(=O)N2CCOCC2)cc1	5	-3	13	3*	-3	5144	1760	i
O=C1NC(c2ccccc2)(C(F)(F)F)C(=O)N1Cc1cccnc1 (stereo not given)	-7	7	5	1	9	x	x	x
COC(=O)c1ccc(CSc2nc(C)nc3c2c(=O)n(C)c(=O)n3C)o1	4	6	-4	2.8	-6	x	x	x
COc1ccc(CCNC(=O)CN2C(=O)c3ccccc3S2(=O)=O)cc1OC	6	6	-10	4.3*	7	7364*	1808	+
CCOc1ccccc1C1CC(c2ccc(Br)cc2)Nc2nc(N)nn21 (stereo not given)	5	-1	17	0.13	26	x	x	x
COc1ccc(CCNC(=O)c2cc(-c3ccccc3O)n[nH]2)cc1OC	9	9	5	4.4*	-2	8340*	1572	+
COc1ccc(N2CCN(S(=O)(=O)c3ccc(C(=O)NCc4ccco4)cc3)CC2)cc1	x	11	-5	x	2	x	x	x
CCN1C(=O)c2cccc3c(S(=O)(=O)Nc4ncccc4C)ccc1c23	-6	20	10	7.9*	-20	9156*	1492	+
CC1(C)Cc2c(C#N)c(N3CCOCC3)nc(-c3ccccc3)c2CO1	0	x	-15	x	-25	x	x	x
Cn1c(C(O)c2ccccc2)nc(Cl)c1Cl (stereo not given)	-2	16	-12	-0.007	-30	x	x	x
COc1cc(NC2c3ncccc3C(=O)N2Cc2ccco2)cc(OC)c1 (stereo not given)	1	8	5	12*	-6	14836*	1576	+
SMILES	JNK3 inh	HEK293 NFkB inh	SF1 activator	D1 mod	RORa activator	D1 mod confirm	D1 no dopamine	Isoprot counter
N=c1sc2ccccc2n1-c1ccccc1	x	-7	-13	21*	15	9268*	1508	+
CCc1nnc(SCC(=O)Nc2ccc(C(C)=O)cc2)nc1CC	4	20	-9	2.2	6	x	x	x
CCOc1ccc(NC(=O)c2cccnc2C(=O)O)cc1	-6	-6	18	0.86	-24	x	x	x
CC1(C)OC(=O)C2(Cc3ccccc3N3CCCCC32)C(=O)O1 (stereo not given)	-3	-2	-10	0.72	-6	x	x	x
CCn1c2ccccc2c2nnc(SCCCn3c(=O)[nH]c4ccccc43)nc21	6	12	28	9.6*	28	10684*	1736	i
CCOC(=O)CSc1nc2c(c(=O)n(C)c(=O)n2C)n1CCCc1ccccc1	1	3	-2	-0.21	3	x	x	x
NC(=O)c1cnn2c(C(F)(F)F)cc(-c3ccc(F)cc3)nc12	-3	15	-9	2.5*	-16	10756*	1664	+
CCOc1ccc(-c2noc(CCC(=O)NC)n2)cc1OCC	2	-2	13	12*	-3	19240*	1568	+
Cc1cc(NC(=O)c2noc3c2CCCC3)no1	2	4	13	0.2	7	x	x	x
CCOc1nc(C)ccc1-c1noc(-c2ccco2)n1	-1	12	16	7.2*	10	16212*	1800	+
Cc1ccc(-n2nnnc2SCC(=O)Nc2ccc3c(c2)COC3=O)cc1C	4	8	40	0.076	7	x	x	x
O=C(c1ccccc1)N(Cc1ccccc1)c1ccccn1	-3	8	0	5.8*	-8	9876*	x	i
CSc1nnc(-c2cccs2)n1-c1ccccc1	6	21	7	3.7*	-20	17328*	1712	+
CCOC(=O)CCCSc1nc2sc(C)c(C)c2c(=O)[nH]1	0	10	-7	2.9*	-8	6744*	x	+
CCn1c(N2CCC(Cc3ccccc3)CC2)nc2c1c(=O)[nH]c(=O)n2C	1	4	-3	0.077	0	x	x	x
COc1ccc(-c2nc(CCNC(=O)c3ccco3)cs2)cc1OC	-4	12	-3	24*	4	24816*	1952	+
COc1ccc(C(=O)N2CCOCC2)cc1Br	5	14	-5	-0.3	-19	x	x	x

Screens deposited in PubChem BioAssay by several laboratories.
